Screening data (PubChem BioAssay)
Rows were chosen to be rich in hits. Some 2.6% of all compounds tested hit in one or more screens of this group.
S1P3 agonist = S1P3 (human) receptor agonism | 0.1% of 60,000 active | S1P3 NFAT-BLA reporter cells, FRET ratio; relative to 1 µM S1P, basal subtracted | Q99500 | activation, % at 4.5 µM;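 active means activation above the screen-wide mean plus 3 SD, cut at about 4.5% in these data, passing the limit was not always enough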
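Assay system: stable CHO line with human S1P3, Gα16, NFAT-BLA reporter; Detection: FRET β-lactamase substrate fluorescence, excitation 405 nm, 460/535 nm emission ratio, background-subtracted; Read-out: percent activation versus median 1 µM S1P response, basal-subtracted, per plate; Incubation: cells plated overnight, compound 4 h 37 °C, substrate 2 h RT.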
5HT1E ag = agonists of human 5-HT1E serotonin receptor; 0.69% of 65,000 active; activation, % at 6 µM; P28566; CHO 5-HT1E Ga15 NFAT-bla reporter, FRET; 0% DMSO wells, 100% control agonist wells;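 active means activation above a set limit, the screen-wide mean activation plus 3 SD, cut at about 8.5% in these data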
5HT1a antag = 5-HT1a (human) receptor antagonism | P08908 | CHO 5-HT1a Ga15 NFAT-bla reporter, antagonist mode | inhibition, % at 10 µM | 0.68% of 62,000 active;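 active means inhibition above the mean of all tested compounds plus 3 SD, cut at about 43% in these data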;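 further: receptor stimulated by 5-CT agonist at 100 nM near EC80; beta-lactamase reporter measured by ratiometric fluorescence of a cleavable substrate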
Target sequence (P08908 whole entry, looked up): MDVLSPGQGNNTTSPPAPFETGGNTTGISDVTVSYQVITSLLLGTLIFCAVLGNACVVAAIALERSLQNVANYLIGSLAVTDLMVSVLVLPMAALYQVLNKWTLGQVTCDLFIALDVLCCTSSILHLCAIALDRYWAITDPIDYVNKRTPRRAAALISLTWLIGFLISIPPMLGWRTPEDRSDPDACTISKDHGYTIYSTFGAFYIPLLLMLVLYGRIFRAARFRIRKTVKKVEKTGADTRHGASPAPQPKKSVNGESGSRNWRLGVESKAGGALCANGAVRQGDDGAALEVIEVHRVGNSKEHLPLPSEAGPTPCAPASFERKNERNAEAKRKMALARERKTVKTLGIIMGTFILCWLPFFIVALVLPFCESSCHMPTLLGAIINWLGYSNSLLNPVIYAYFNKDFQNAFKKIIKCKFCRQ
HTR1E antagonist = blocks the human 5-HT1E serotonin receptor; inhibition, % at 6 µM; CHO 5-HT1E Ga15 NFAT-bla reporter, FRET, antagonist; 0.99% of 65,000 active; P28566;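 active means inhibition above a set limit, the mean inhibition across every tested compound plus 3 SD, cut at about 29% in these data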;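 further: signal is the 460 over 535 nm emission ratio of beta-lactamase substrate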
HTR1A agonist = activates the human 5-HT1a serotonin receptor. P08908. CHO 5-HT1a Ga15 NFAT-bla reporter, FRET ratio; 0% basal, 100% maximal reference agonist. activation, % at 10 µM. 0.56% of 65,000 active;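 active means activation above the screen-wide mean activation plus 3 SD, cut at about 19% in these data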
A number is an active result; n = inactive; x = no result given.

SMILES	S1P3 agonist	5HT1E ag	5HT1a antag	HTR1E antagonist	HTR1A agonist
O=C(CCc1nc(-c2ccccc2F)no1)NCCc1ccccc1Cl	n	15	n	n	n
COc1ccccc1-n1nnnc1SCc1cc2c(cc1Br)OCO2	n	n	n	29	n
Cc1nc(NCc2ccco2)c2c3c(sc2n1)CCC3	n	n	54	n	n
CC(=O)Nc1cccc(NC(=O)CCCC(=O)O)c1	n	28	n	n	n
Cc1ccc(-c2noc(CCC(=O)NCCc3ccccc3Cl)n2)cc1	n	21	n	n	n
CCn1c(SCC(=O)O)nc2sc3c(c2c1=O)CCC3	n	n	x	n	n
CN(C)CCCN1c2ccccc2CCc2ccc(Cl)cc21	n	10	x	n	n
CCOC(=O)c1nnn(-c2nonc2N)c1CN(C)Cc1ccccc1	x	n	n	n	n
O=C(NCc1ccccc1)NC1(C(=O)N2CCOCC2)CCCCC1	n	n	n	n	n
CN1CCN(c2nc(-c3ccccc3)c3cc(Cl)ccc3n2)CC1	n	n	n	n	30
O=C(CSc1nc2ccccc2c(=O)n1CC1CCCO1)NCC1CCCO1 (stereo not given)	n	n	n	n	n
Cc1cc(N2CCCN(C)CC2)nc2cc(Cl)ccc12	n	n	n	n	n
CN1CCN(Cc2ccc(OCc3ccccc3)cc2)CC1	n	n	n	n	n
CN(c1ccc(C(=O)NC2CC2)cc1)S(=O)(=O)c1ccccc1	n	n	n	n	n
CSc1oc(-c2ccccc2)nc1S(=O)(=O)c1ccc(C)cc1	n	n	n	n	n
Cn1c(=O)[nH]c(=O)c2c1nc(N1CCCC1)n2CCCSc1nc2ccccc2o1	x	n	n	n	n
CCOc1ccc(C(C)=O)cc1N1C(=O)C2C3C=CC(C3)C2C1=O (stereo not given)	n	n	n	n	n
COC(=O)c1cc(Br)c(=O)n(CC(C)C)c1	n	9.5	n	n	n
CCOc1ccccc1NC(=O)CN(c1cc(C)cc(C)c1)S(=O)(=O)c1c(C)noc1C	n	n	n	n	n
Clc1ccc(Cn2ncc3c(N4CCCCC4)ncnc32)cc1	n	n	n	34	n
Cc1ccc(-c2noc(CCC(=O)NCCN3CCN(Cc4ccccc4)CC3)n2)cc1	n	n	n	n	n
Cc1ccc(-c2nnn(CC(=O)N(c3cccc(F)c3)C(C(=O)NC3CCCC3)c3ccco3)n2)o1 (stereo not given)	n	n	n	32	n
CCn1c(SCc2ccc(C(=O)OC)o2)nc2sc3c(c2c1=O)CCCC3	n	9.3	n	n	n
CC(C)N=c1cc2n(-c3ccc(Cl)cc3)c3ccccc3nc-2cc1Nc1ccc(Cl)cc1	n	n	x	n	n
CCNc1nc(C)nc2c1oc1ccccc12	x	n	n	n	n
SMILES	S1P3 agonist	5HT1E ag	5HT1a antag	HTR1E antagonist	HTR1A agonist
Clc1ccc(Cn2ncc3c(N4CCCC4)ncnc32)cc1	n	n	n	n	n
COc1ccc(NC(=O)Cn2cccc2)c(OC)c1	n	n	n	n	n
O=c1c2ccccc2c2ccccc2c(=O)n1CC1CCCO1 (stereo not given)	n	n	n	35	n
COc1ccc(-n2c(SCC(=O)N3CCN(c4ccccc4)CC3)nc3c(c2=O)SCC3)cc1	n	n	n	n	n
CCOc1ccc(NC(=O)c2ccccc2OC)cc1	n	n	n	n	n
CCCCC(=O)Nc1cccc(NC(=O)CC)c1	n	n	n	n	n
CCc1nc(SCCO)c2oc3ccccc3c2n1	n	n	n	33	n
CC(=O)/C=C(\C)NCCNc1c(F)c(F)c(CO)c(F)c1F	n	n	x	n	n
CCc1cc2c(C)cc(=O)oc2cc1OC(=O)C1CCCN1C(=O)OC(C)(C)C (stereo not given)	n	n	n	n	n
Cc1ccc(NC(=O)Cn2nnc(C(=O)Nc3ccc(C)c(C)c3)c2N)cc1	x	n	n	36	n
CCOc1ccc(N(CC(=O)Nc2ccccc2C)S(=O)(=O)c2c(C)noc2C)cc1	n	n	n	46	n
O=C(CN1C(=O)c2ccccc2C1=O)OCN1C(=O)c2ccccc2C1=O	n	n	x	n	n
COc1cc2nc(CN3C(=O)c4ccccc4C3=O)oc(=O)c2cc1OC	n	n	n	n	n
COc1ccc(N2CCN(Cc3nc4c(c(=O)n(C)c(=O)n4C)n3Cc3ccccc3C)CC2)cc1	n	n	n	n	n
